In PubChem BioAssay AID624038 (The Scripps Research Institute Molecular Screening Center, 2012):
Among all 360,000 compounds or so, about 1,100 (0.31%) were called active. The full list was thinned out, with actives kept by preference. A number with no mark means an inactive call.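 How the source made its calls: active means activation above the run cutoff, the mean activation of all test compounds plus 3 SD (cut at about 18% in these data); inactive means the rest.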

Each compound was assayed against Muscarinic acetylcholine receptor M5 (Homo sapiens) (UniProt P08912) (assay: human M5 muscarinic receptor positive allosteric modulators, primary screen, CHO-K1 cells, Fluo-8 calcium fluorescence (AID 624038)). Conditions: CHO-K1 hM5, Fluo-8 calcium, ACh EC20 PAM; at 3 µM; hits give high values; 0% = ACh EC20, 100% = ACh EC100.
Procedure, shortened: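 Assay system: CHO-K1 hM5 cells / Incubation: Fluo-8 loading 80 min at 37 °C plus 30 min room temperature / Technique: Fluo-8 calcium dye fluorescence, kinetic read / Repeats: single replicate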

Muscarinic acetylcholine receptor M5 (Homo sapiens), sequence (P08912 whole entry, looked up): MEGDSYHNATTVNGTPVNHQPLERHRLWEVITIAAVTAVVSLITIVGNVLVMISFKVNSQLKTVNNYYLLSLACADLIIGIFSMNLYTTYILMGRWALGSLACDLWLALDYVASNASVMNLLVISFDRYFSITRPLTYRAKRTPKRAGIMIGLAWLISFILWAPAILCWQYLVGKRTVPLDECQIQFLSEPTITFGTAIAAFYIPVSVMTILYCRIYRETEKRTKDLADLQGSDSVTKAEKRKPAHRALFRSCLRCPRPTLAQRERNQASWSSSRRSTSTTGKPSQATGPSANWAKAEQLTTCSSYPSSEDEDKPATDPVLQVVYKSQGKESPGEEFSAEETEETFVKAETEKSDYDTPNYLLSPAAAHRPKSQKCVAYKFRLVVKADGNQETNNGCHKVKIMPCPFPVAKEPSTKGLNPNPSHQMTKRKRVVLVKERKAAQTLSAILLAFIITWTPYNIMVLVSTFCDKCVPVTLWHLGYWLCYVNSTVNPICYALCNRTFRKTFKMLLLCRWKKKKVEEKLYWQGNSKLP

Row | Compound | activation
1 | COc1ccc(NS(=O)(=O)c2ccc(C)c(C(=O)N(C)Cc3ccc(OC)cc3OC)c2)cc1 | -3.1%
2 | Cc1cccc(C(=O)NC2CCN(CC(=O)Nc3cccc(Cl)c3)CC2)c1 | -2.77%
3 | CN(C)c1ccc(NC(=S)N(CCc2ccccc2)C2CC(=O)N(c3c(Cl)cccc3Cl)C2=O)cc1 (stereo unspecified) | 8.56%
4 | Cc1ccc(NC(=O)N2CCSc3ccccc32)cc1 | -6.2%
5 | CCOc1ccc(OCc2cccc(C(=O)N(CC)CC)c2)cc1 | -1.6%
6 | CCOc1ccc(C(=O)NC2CCN(S(=O)(=O)CC)CC2)cc1 | 11.7%
7 | CCCc1nc(N)nc2c1C(=O)CC(C)(C)C2 | 3.62%
8 | CCOc1ccc(NC(=O)CN(C)C(=O)CCSc2ccc(F)cc2)cc1OCC | -1.87%
9 | CCSc1nc2sc3c(c2c(=O)n1-c1ccc(C)cc1)CCN(C)C3 | -1.06%
10 | CC(C)(C)OC(=O)C[C@@H]1C/C=C\C[C@@H](CC(=O)N[C@H](CO)Cc2ccccc2)C(=O)NCCOC1=O | -2.01%
11 | CCOc1ccc(N2C(=O)CC(N(CCc3ccc(OC)c(OC)c3)C(=S)Nc3ccccc3)C2=O)cc1 (stereo unspecified) | 21.9% (active)
12 | CC(C)(C)NC(=O)CN(C(=O)c1csnn1)c1ccccc1-c1ccccc1 | -2.48%
13 | COc1cccc(OC)c1C(=O)Nc1ccc(N2CCCCC2)cc1 | 20.9% (active)
14 | CC(=O)N1CCN(CCN=CC2=C(O)CC(C)(C)CC2=O)CC1 | -3.36%
15 | Cc1cc(NS(=O)(=O)c2ccc(NC(=O)c3cccc(OC(F)F)c3)cc2)nc(C)n1 | 1.34%
16 | CN(C)/C(=N\OC(=O)c1ccccc1)c1nonc1N | -4.7%
17 | Cc1ccc(C(=O)NC2CCN(C(=O)Nc3ccc(F)cc3)CC2)cc1 | -2.54%
18 | O=C(NNS(=O)(=O)c1ccc(F)cc1)c1cnccn1 | -12.5%
19 | CCOC(=O)c1c(NC(=O)NC(C)(C)C)sc2c1CCN(C)C2 | -2.43%
20 | COC(=O)c1ccc(C)c(NC(=O)C2CC(=O)N(C3CCCC(C)C3C)C2)c1 (stereo unspecified) | 0.01%
21 | Cc1ccc(S(=O)(=O)N(C)C)cc1NC(=O)COC(=O)/C=C/c1cccs1 | 1.46%
22 | CC(=O)c1cnn(-c2cc(Oc3ccc(F)cc3)ncn2)c1C | 0.64%
23 | COc1ccc(CN(C(=O)c2cccs2)c2nccs2)cc1OC | -13.5%

Row | Compound | activation
24 | Cc1ccc(NC(=O)CSc2nnc(CNC(=O)c3ccccc3F)o2)cc1Cl | -1.76%
25 | CCC(C(=O)N1CCN(S(=O)(=O)c2sc(C(=O)O)c(C)c2C(=O)O)CC1)c1ccccc1 (stereo unspecified) | 5.73%
26 | CSCC(=O)N1CCCC(C(=O)c2cc(F)ccc2F)C1 (stereo unspecified) | -4.39%
27 | CCc1nnc(NS(=O)(=O)c2ccc(NC(=S)NC(=O)/C=C/c3cccs3)cc2)s1 | 2.07%
28 | CCc1nc2ccc(C(=O)N3CCC(O)(Cc4ccccc4)CC3)cn2c1N(C)C(=O)Cc1ccccc1 | 1.27%
29 | Cc1ccc(C)c(OCc2cc(C(=O)N3CCN(c4cnccn4)CC3)no2)c1 | -8.08%
30 | FC(F)(F)c1ccnc(Oc2ccc(C3=NCCS3)cc2)c1 | -0.95%
31 | O=C(/C=C/c1c(F)cccc1Cl)Nc1nn[nH]n1 | -6.11%
32 | CCOC(=O)CC1(NC(=O)c2cc(COc3cncc(Cl)c3)on2)CCCCC1 | -12.1%
33 | CCCc1nc(-c2cc3cc(C)ccc3[nH]c2=O)no1 | 25% (active)
34 | CC(C)(C)NC(=O)CN(C(=O)c1ccc(Cl)nc1)c1cccc2ccccc12 | 22.9% (active)
35 | O=C(Cn1[nH]c(=O)c2ccccc2c1=O)Nc1cccc(-c2nnc3n2CCCCC3)c1 | 22.3% (active)
36 | CN(C)Cc1c(C#N)c2ccccc2n1C | 18.2% (active)
37 | Cc1ccc(C(=O)NC(C)c2ccccc2)cc1Br (stereo unspecified) | -0.29%
38 | Cc1ccc(C(c2sc3nc(C)nn3c2O)N2CCN(c3ccc(F)cc3)CC2)cc1 (stereo unspecified) | 42.2% (active)
39 | O=C(NNS(=O)(=O)c1ccc(Cl)cc1)C1CCN(Cc2ccccc2)CC1 | -22.7%
40 | CCCC(CNC(=O)COC(=O)C1=NNC(=O)CC1)c1ccc(Cl)cc1Cl (stereo unspecified) | 8.77%
41 | CCCc1ccc(C(=O)[C@@H]2[C@@H](C(C)=O)N3c4ccc(F)cc4C=C[C@@H]3[C@@]23C(=O)Nc2ccccc23)cc1 | 25.3% (active)
42 | C=CCN1C(=O)C(O)(CC(=O)c2ccccn2)c2ccccc21 (stereo unspecified) | 0.57%
43 | Cc1ccccc1C(=O)Nc1ccccc1Sc1ccccc1 | -14.3%
44 | Cc1cc(N/N=C\c2ccc(Br)cc2)nc(-n2nc(C)cc2C)n1 | 20.4% (active)
45 | Cc1nn(C)c(C(=O)NNC(=S)NC2CCCCC2)c1Cl | -3.58%
46 | CC(CCc1ccccc1)NC(=O)COC(=O)c1ccc(F)cc1 (stereo unspecified) | -4.05%

Row | Compound | activation
47 | CCCNC(=O)C1(C)CCN(Cc2ccc(Cl)c(Cl)c2)C1 (stereo unspecified) | 0.24%
48 | Brc1cccc(-c2nnc3n2CCC3)c1 | -2.96%
49 | CCN(Cc1ccccc1)C(=O)Cc1ccc(OC)c(S(=O)(=O)N2CCOCC2)c1 | 0.97%
50 | CCOc1ccc(CCNC(=O)C(CC)n2nc(C)n3c(cc4sccc43)c2=O)cc1OCC (stereo unspecified) | -4.37%
51 | CCOC(=O)N1CCC(NC(=O)C(C)n2c3ccccc3c3cnn(C)c(=O)c32)CC1 (stereo unspecified) | -5.66%
52 | CCc1ccc(NC(=O)C(=O)N/N=C(\C)CC(=O)NCCOC)cc1 | 3.15%
53 | COCCNC(=O)c1onc(CSc2cccc(C)c2)c1C(=O)O | -3.85%
54 | COc1ccccc1C(=O)NC(=S)Nc1ccc(N2CCOCC2)cc1 | 4.29%
55 | O=C(NC1CCCCC1)C1CCC(CNS(=O)(=O)c2ccccc2)CC1 (stereo unspecified) | -2.41%
56 | CCC(NC(=O)c1ccccc1NC(=O)c1ccccc1)C(=O)NNC(=O)CSc1nc2ccccc2o1 (stereo unspecified) | -8.71%
57 | COc1ccc(CCNS(=O)(=O)c2ccc(C(=O)NCc3ccco3)cc2)cc1OC | 1.67%
58 | CC(NCc1cccs1)C(=O)Nc1cc(Cl)cc(Cl)c1 (stereo unspecified) | -6.98%
59 | Nc1ccn(CC(=O)N2CCN(c3ccccn3)CC2)c(=O)n1 | 19% (active)
60 | Nc1c(-c2ccc(F)cc2)cnn1C1CCS(=O)(=O)C1 (stereo unspecified) | 0.13%
61 | COC(=O)c1sc(SC)c(S(=O)(=O)C(C)C)c1N/N=C(\C#N)S(=O)(=O)c1ccccn1 | 3.1%
62 | CC(C)(C)n1nnnc1C(c1ccc2ncccc2c1)N1CCSCC1 (stereo unspecified) | -6.68%
63 | Cc1ccc(S(=O)(=O)N(C)C)cc1NC(=O)CN1c2cccc3cccc(c23)S1(=O)=O | -2.16%
64 | Cc1ccc(C(c2sc3nc(C)nn3c2O)N2CCN(c3ccccc3)CC2)cc1 (stereo unspecified) | 5.14%
65 | COC(c1ccccc1)c1nnc(CCC(=O)N2CCN(CCOc3ccccc3)CC2)o1 (stereo unspecified) | 20% (active)
66 | COc1ccc(S(=O)(=O)N2CCN(CC(=O)N3CCNC3=O)CC2)cc1OC | 2.2%
67 | N#Cc1c(-c2ccccc2)c(-c2ccccc2)n[nH]c1=O | 20.6% (active)
68 | O=C(COC(=O)CNC(=O)c1ccccc1F)NCC(F)(F)F | 16.4%
69 | COc1ccc(NC(=O)C(C)SCc2ccccc2)cc1 (stereo unspecified) | 3.94%

Row | Compound | activation
70 | COc1ccc(C(C(=O)NC2CCCCC2)N(C(=O)CCl)c2ccccc2Cl)cc1 (stereo unspecified) | 28.1% (active)
71 | O=C(COC(=O)/C=C/c1nc2ccccc2s1)Nc1ccccc1Oc1ccccc1 | 1.93%
72 | CCn1c(CNC(=O)c2ccco2)nnc1SCC(=O)Nc1cccc(F)c1 | -8.95%
73 | CN(Cc1ccccc1)C(=O)[C@@H]1CCCN1C(=O)[C@@H]1CCCN1C(=O)c1c(F)cccc1F | -3.49%
74 | O=C(NNC(=O)C1CCC1)c1ccccc1 | 2.72%
75 | COc1ccc2c(c1OC)C(=O)OC2Nc1nc(-c2ccccc2)cs1 (stereo unspecified) | 4.62%
76 | COc1cc(Cn2c3ccc(NC(=O)CC(C)c4ccccc4)cc3c(=O)n2C)ccc1F (stereo unspecified) | -5.77%
77 | CN(Cc1ccccc1)C(=O)C(=O)c1cn(CC(=O)N2CCCC2)c2ccccc12 | -2.13%
78 | O=c1c2cc(-c3ccccc3)sc2nc2n1N=C(c1cccs1)CS2 | 9.65%
79 | O=C(CC1(O)C(=O)N(CN2CCOCC2)c2ccccc21)c1ccccc1 (stereo unspecified) | 37.4% (active)
80 | Cc1cccn2c(=O)c3cc(C#N)c(=O)n(CCCN4CCOCC4)c3nc12 | -0.36%
81 | CCN(C(=O)CSc1nnc(-c2ccncc2)o1)c1ccccc1 | -1.49%
82 | Cc1cccn2c(=O)c3cc(C(=O)NCCN4CCOCC4)c(=N)n(Cc4cccnc4)c3nc12 | 28.1% (active)
83 | COc1cc(CNCc2ccc3c(c2)OCO3)c([N+](=O)[O-])cc1OC | -5.12%
84 | COc1ccc(COC(=O)N/N=C(\C)CC(=O)Nc2ccc(Cl)cc2)cc1 | -3.42%
85 | Cc1c(-c2cccc(Cl)c2)nc2ccccc2c1C(=O)OCC(=O)N(C)C1CCS(=O)(=O)C1 (stereo unspecified) | 20.2% (active)
86 | O=C(NNS(=O)(=O)c1c(F)cc(F)c(Cl)c1F)C12CC3CC(CC(C3)C1)C2 | -0.38%
87 | CN1C2CCC1CC(NC(=O)c1ccc([N+](=O)[O-])cc1)C2 (stereo unspecified) | 0.81%
88 | c1ccc(CCc2ccccn2)cc1 | -5.1%
89 | CCOC(=O)c1ccc2c(c1)nc(SCC(=O)NC(C)C)n2CC | 0.07%
90 | CCCC(C)n1[nH]c(=O)c2c(C)cc(C)nc21 (stereo unspecified) | 4.59%
91 | Cn1ncc(Br)c1C(=O)NC1CCCC1 | 36.9% (active)
